Published values pooled from the literature.
Protocols differ between the studies behind these lines.
Target: Serine/threonine-protein kinase 3 (STK3, Homo sapiens, UniProt Q13188)
Sequence (Q13188 1-491, as in one of the studies): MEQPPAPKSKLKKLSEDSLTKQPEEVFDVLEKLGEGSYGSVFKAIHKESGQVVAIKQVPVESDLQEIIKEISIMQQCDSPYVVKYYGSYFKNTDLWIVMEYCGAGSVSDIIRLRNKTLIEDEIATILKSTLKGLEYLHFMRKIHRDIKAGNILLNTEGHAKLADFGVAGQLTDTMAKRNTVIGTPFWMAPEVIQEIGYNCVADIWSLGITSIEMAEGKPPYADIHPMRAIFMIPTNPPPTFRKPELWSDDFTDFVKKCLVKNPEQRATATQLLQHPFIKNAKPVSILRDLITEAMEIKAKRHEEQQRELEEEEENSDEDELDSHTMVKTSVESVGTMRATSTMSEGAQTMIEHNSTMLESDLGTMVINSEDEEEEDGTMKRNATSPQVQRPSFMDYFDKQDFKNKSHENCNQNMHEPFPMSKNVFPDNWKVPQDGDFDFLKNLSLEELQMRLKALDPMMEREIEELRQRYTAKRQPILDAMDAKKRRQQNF

| SMILES | effect on | method | concentration | remaining binding [%] |
| --- | --- | --- | --- | --- |
| Cc1cnc(Nc2ccc(C(=O)N3CCC(N4CCCC4)CC3)cc2)nc1-c1cc2ccccc2s1 | binding | competition with immobilised ligand | 1 µM | 75 |
| O=C(O)c1cc(-c2ccc(C3CCNCC3)cc2)c2ccc(-c3ccc(C(F)(F)F)cc3)cc2c1 | cell-free assay | competition with immobilised ligand | 1 µM | 100 |
| COc1cnc(Nc2cccc(S(N)(=O)=O)c2)nc1N1CCN(c2ccccc2)C(=O)C1 | binding | competition with immobilised ligand | 1 µM | 98 |
| O=C(Nc1cccnn1)N1CC(C/C=C/c2cncc(Oc3ccc(C(F)(F)F)cn3)n2)C1 | cell-free assay | competition with immobilised ligand | 1 µM | 80 |
| COc1cnc(Nc2cccc(S(N)(=O)=O)c2)nc1N1CCN(c2ccccc2)CC1 | binding | competition with immobilised ligand | 1 µM | 95 |
| CCN1CCN(Cc2ccc(C(=O)Nc3ccc(C)c(Oc4ccc5c(c4)CC(=O)N5)c3)cc2C(F)(F)F)CC1 | binding | competition with immobilised ligand | 1 µM | 14 |
| C[C@@H](c1ccc(-n2cnc3c(N)ncnc32)cc1)N1CCc2nn(C)c(Cc3ccccc3)c2C1=O | binding | competition with immobilised ligand | 0.1 µM | 74 |
| O=C(c1ccc(Nc2ncc(Cl)c(-c3ccc(Cl)s3)n2)cc1)N1CCC(N2CCCC2)CC1 | binding | competition with immobilised ligand | 1 µM | 16 |
| COc1ccnn2ncc(-c3ccnc(N(C)C)n3)c12 | binding | – | 1 µM | 100 |
| CNC(=O)Nc1ccc2c(c1)[C@@]1(CC2)OC(=O)N(CC(=O)N(Cc2ccc(F)cc2)[C@@H](C)C(F)(F)F)C1=O | cell-free assay | competition with immobilised ligand | 1 µM | 97 |
| Cc1cnn2ncc(-c3ccnc(N(C)C)n3)c2c1 | binding | – | 1 µM | 100 |
| Cc1cc(NC(=O)c2cccc(S(F)(F)(F)(F)F)c2)cc(-n2ccn3nc(-c4cccnc4)cc23)c1 | cell-free assay | competition with immobilised ligand | 1 µM | 100 |
| C[C@@H]1CCN(c2nccc(-c3cnn4ncccc34)n2)C1 | binding | – | 1 µM | 100 |
| C[C@H](c1ccc(F)cc1)N(Cc1cccc(C(=O)O)c1)C(=O)c1cnc2ccccc2c1 | cell-free assay | competition with immobilised ligand | 1 µM | 100 |
| N[C@H]1CCN(c2nccc(-c3cnn4ncccc34)n2)C1 | binding | – | 1 µM | 100 |
| COc1cc(-c2cn(C3CCc4ccccc4N(CC(F)(F)F)C3=O)nn2)ccc1-n1ccc(C)n1 (stereo not shown) | cell-free assay | competition with immobilised ligand | 1 µM | 84 |
| CN(c1nccc(-c2cnn3ncccc23)n1)C1CC1 | binding | – | 1 µM | 98 |
| C=CC(=O)N1CCC(C(=O)NCC(=O)N2CCN(c3nc(-c4cnc(N)nc4C(F)F)nc(N4CCOCC4)n3)CC2)CC1 | binding | competition with immobilised ligand | 1 µM | 97 |
| F[C@@H]1CCN(c2nccc(-c3cnn4ncccc34)n2)C1 | binding | – | 1 µM | 100 |
| O=C(c1ccc(Nc2ncc(Cl)c(-c3cc4ccccc4s3)n2)cc1)N1CCC(N2CCCC2)CC1 | binding | competition with immobilised ligand | 1 µM | 65 |
| CN(C)c1nccc(-c2cnc3ncccn23)n1 | binding | – | 1 µM | 62 |
| O=C(NCC1CCOCC1)c1n[nH]cc1NC(=O)c1c(F)cccc1F | binding | competition with immobilised ligand | 1 µM | 89 |
